Screening data as filed in PubChem BioAssay.
An excerpt weighted towards active compounds, which were near 3.7% of everything screened.
FGF22 binding: binders of human FGF22 protein, primary screen, FGF22 synaptogenesis inhibitor project, biophysical, thermal shift, single point; activity (Tm shift, normalised), % at 9.99 µM; 340,000 compounds, 1.5% hits; Fibroblast growth factor 22 (Homo sapiens), Q9HCT0; recombinant FGF22 thermal shift, SYPRO orange fluorescence; percent of sucrose octasulfate shift, DMSO zero; AID 651658, 2012;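 active = mean Tm shift, scaled 0 neutral to 100 positive control, at about 1.3% or above, every replicate too, limit read from the data; inconclusive = no clear call, values can overlap the other calls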
F508del corr: F508del CFTR correction, initial screen, CFBE line, single point; CFBE cells, YFP halide quenching; stimulated with forskolin plus potentiator P3; % fluorescence drop versus neutral controls; activity (quench increase), % at 7.58 µM; 350,000 compounds, 0.36% hits; AID 720511, 2013;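 active = mean added fluorescence quench of at least 8% versus neutral control, with both replicates also reaching 8%; inconclusive = only one of the mean or replicate conditions met; inactive = mean below 8% and not both replicates reaching 8%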;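 note: cells transiently co-express mutant CFTR-F508del with the halide-sensitive YFP; corrector assay measuring rescue of mutant channel to the surface after 24 h compound exposure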
E-sel inducer: E-selectin induction in HUVECs, primary screen, imaging, HUVEC, immunofluorescence imaging, single point; activation, % at 7.58 µM; 260,000 compounds, 0.37% hits; normalized: neutral wells 0, TNF-alpha wells 100; P16581;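 active = mean E-selectin-positive cell signal at least 10% of the positive control, reached in at least 60% of replicates, without over 20% cell loss; inconclusive = no rule given, readout overlaps actives, possibly toxicity-flagged; inactive = the rest, including those meeting only one limit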
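Read-out basis: % PE-positive cells; Test system: HUVEC primary endothelial cells; Technique: immunofluorescence imaging; Dosing: single-point compound dose.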
DENV2 CPE rescue: inhibitors of DENV2 cytopathic effect, primary screen, cell-based, plate reader, single concentration | CPE inhibition, % at 9.99 µM | 350,000 compounds, 1.7% hits | DENV2-infected cells, cytopathic effect rescue; in the data active = CPE inhibition above about 20%, passing the limit was not always enough; inconclusive = no clear call, values can overlap the other calls; tested in BHK-21 cells;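 note: 0% = median of neutral control wells and 100% = median of positive control wells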
ERAP1 inh: human ERAP1 aminopeptidase inhibitors, primary screen, biochemical, single point, plate reader | AID 652197, 2013 | recombinant ERAP1, Leu-AMC fluorescence, 60 min | inhibition, % at 10.7 µM | Endoplasmic reticulum aminopeptidase 1 (Homo sapiens), Q9NZ08 | 340,000 compounds, 0.15% hits;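 active = mean replicate inhibition of at least 30%, or all replicates individually reaching that 30% level; inactive = mean below 30% and not every replicate reaching it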;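 note: 0% = neutral control wells and 100% = L-leucinethiol positive control wells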
* marks the source's active call; other numbers are inactive results; ? = inconclusive; . = no result given.

SMILES | FGF22 binding | F508del corr | E-sel inducer | DENV2 CPE rescue | ERAP1 inh
C[C@H](CO)N1C[C@H](C)[C@@H](CN(C)S(=O)(=O)c2ccc(Cl)cc2)Oc2c(NC(=O)c3nc4ccccc4s3)cccc2C1=O | 0 | 2 | -16 | 25* | 1
CC(C)c1ccc(NC(=O)COc2ccccc2)cc1 | 0 | -4 | . | -2 | -1
C[C@H](CO)N1C[C@H](C)[C@H](CN(C)Cc2ccc(Cl)c(Cl)c2)Oc2c(NC(=O)c3cnccn3)cccc2C1=O | 0 | -3 | 4 | -10 | 4
CCOc1ccc(/C=N/n2nnnc2N)cc1OCC | 0 | 0 | 0 | 27* | 2
COCCCNCCCCOc1cccc(Br)c1 | 0 | 1 | . | 3 | -2
CC[n+]1c(C)sc2c3ccsc3ccc21 | 43* | 3 | . | -4 | 12
CC(C)CNc1ncnc2[nH]ncc12 | 44* | 0 | 0 | 4 | 2
COc1ccc(CCNC(=O)CSC2=NS(=O)(=O)c3ccccc3N2)cc1OC | 0 | 4 | . | 82* | -1
CN(CCOc1ccc(Cl)cc1)CC(=O)Nc1ccc(OC(F)(F)F)cc1 | 0 | -2 | . | 2 | 1
CC=Cc1ccc2n(c1=O)C[C@@H]1[C@@H](CO)[C@H](C(=O)NCC3CC3)[C@H]2N1CCC (mixture of isomers) | 0 | -1 | -2 | 5 | -2
NCC[C@@H]1CC[C@@H](NS(=O)(=O)Cc2ccccc2)[C@H](CO)O1 | 1 | -3 | 1 | . | 0
C[C@@H]1CCCCO[C@H](CN(C)CC2CCCCC2)[C@H](C)CN([C@@H](C)CO)C(=O)c2cc(NC(=O)Nc3cccc4ccccc34)ccc2O1 | 0 | -4 | 2 | 11 | -3
COC1OC2COC(c3ccccc3)OC2C(NC(C)=O)C1OC(C)=O (stereo unspecified) | 45* | 0 | 0 | -5 | 1
CC(=O)O[C@H]1C(=O)[C@@]2(C)[C@H]([C@H](OC(=O)c3ccccc3)[C@]3(O)C[C@H](OC(=O)[C@H](O)C(NC(=O)c4ccccc4)c4ccccc4)C(C)=C1C3(C)C)[C@]1(OC(C)=O)CO[C@@H]1C[C@@H]2O (stereo partly specified) | 0 | 11* | 1 | -6 | -3
COCC(=O)N1C[C@H](C)[C@H](OC)CN(C)C(=O)c2cc(NC(=O)NC(C)C)ccc2OC[C@H]1C | 0 | -1 | 2 | -11 | 1
COCC(=O)Nc1ccc2c(c1)C(=O)N(C)C[C@@H](OC)[C@H](C)CN(Cc1cccc(F)c1)[C@@H](C)CO2 | 0 | 0 | 0 | -16 | 1
O=C(NCCC1=CCCCC1)C(=O)NCC1OCCCN1S(=O)(=O)c1ccc(F)cc1 (stereo unspecified) | 44* | -1 | . | -5 | -7
COc1ccc(S(=O)(=O)NCCc2nnc3ccc(SCC(=O)Nc4cc(C)on4)nn23)cc1 | 0 | 1 | 2 | -1 | -3
Cc1[nH]c(=O)c(C#N)c(C)c1CCC(=O)NCc1cccc(C(F)(F)F)c1 | 42 | -3 | 0 | 28* | -3
CCC(=O)NC(c1cccs1)c1cc([N+](=O)[O-])c2cccnc2c1O (stereo unspecified) | 0 | 3 | 2 | -11 | 0
COc1ccc(CN(C)C[C@@H]2Oc3ccc(NC(=O)NC(C)C)cc3CC(=O)N([C@@H](C)CO)C[C@H]2C)cc1 | 0 | -1 | -4 | -6 | 0
NC(=O)CC(NC(=O)c1cccc(Br)c1)c1ccc(NCCN2CCOCC2)c([N+](=O)[O-])c1 (stereo unspecified) | 0 | -2 | 0 | 29* | -3
O=C(C1CC1)N1CC[C@@H]2[C@H]1c1cc(Br)ccc1N[C@@H]2CO | . | 0 | 0 | 36* | .
CN1c2ccc(Br)cc2[C@H]2[C@H](CCN2C(=O)C2CCC2)[C@H]1CO | . | 3 | 0 | 105* | 1
COc1ccc(S(=O)(=O)N2CCC(C(=O)NCc3ccncc3)CC2)cc1Cl | 0 | 0 | . | -1 | -1
SMILES | FGF22 binding | F508del corr | E-sel inducer | DENV2 CPE rescue | ERAP1 inh
C[C@H]1CN([C@@H](C)CO)C(=O)CCCn2cc(nn2)CO[C@H]1CN(C)Cc1ccncc1 | 0 | -2 | 0 | -3 | -2
C[C@H](CO)N1C[C@H](C)[C@H](CN(C)C)Oc2ccc(NC(=O)C3CCCCC3)cc2CC1=O | 0 | -2 | 1 | 8 | 0
O=C(c1ccccn1)N1CC[C@@H]2[C@@H](CO)Nc3ccc(-c4ccc(F)cc4)cc3[C@@H]21 | 0 | 3 | 1 | 7 | -2
CC1CCC(N2CCNCC2)CC1 (stereo unspecified) | 44* | -6 | . | -1 | 1
CCCNC(=O)[C@@H]1[C@@H](CO)[C@@H]2Cn3c(cccc3=O)[C@@H]2N1C(=O)C1CCCC1 | 0 | -3 | 0 | -2 | 0
CC1CCN(C(=O)c2ccc(S(=O)(=O)N3CCCC3)cc2)CC1 | 0 | 9.3* | 0 | -10 | 2
C[C@@H]1CN([C@H](C)CO)C(=O)c2cc(C3=CCCCC3)cnc2O[C@H]1CN(C)C(=O)c1ccc2c(c1)OCO2 | 0 | 0 | 2 | 54* | -2
COc1cccc(C2c3c(C)nn(-c4ccc([N+](=O)[O-])cc4)c3N=C3C(=O)Nc4ccccc4N32)c1 (stereo unspecified) | 43* | -6 | 8 | -5 | 3
Cc1cc(NC(=O)CSc2ccc3nnc(CCNS(=O)(=O)c4ccccc4)n3n2)no1 | 44* | 3 | . | 0 | -1
CCOC(=O)c1c(NC(=O)COC(=O)c2nc(Cl)ccc2Cl)sc2c1CCC2 | 0 | . | 137* | 6 | 4
O=C(Cc1ccccc1)NNC(=O)Nc1ccccc1 | 0 | 1 | 0 | 8 | 0
CCOc1ccc(NC(=O)CCN2C(=O)c3ccccc3C2=O)cc1 | 0 | 0 | 1 | 12 | 1
COc1cccc(/C=C/C(=O)OCC(=O)NC2CCCCCCC2)c1 | 26* | 2 | 0 | -4 | 1
C[C@@H]1CN([C@H](C)CO)S(=O)(=O)c2ccc(/C=C/c3ccccc3)cc2O[C@@H]1CN(C)C(=O)c1cccnc1 | 0 | -2 | 1 | -4 | 1
C=CCN1C=C2C(=O)C(C)(OC(=O)CCC(=O)OC)C(=O)C=C2C=C1C1CC1 (stereo unspecified) | 0 | 0 | . | 50* | 1
O=C(C[C@@H]1CC[C@@H]2[C@H](COC[C@@H](O)CN2Cc2cccc(F)c2)O1)NCC1CCCCC1 | 0 | 2 | 0 | -3 | 1
CCN1CCN(Cc2c(O)ccc3c(C)cc(=O)oc23)CC1 | 0 | -1 | 0 | 5 | 33*
